Key:
Phosphodiesterase 4 [1] = target: T1, Phosphodiesterase 4 (Homo sapiens, UniProt P27815+Q08499+Q07343+Q08493); experiment: Inhibition of guinea pig ventricular Phosphodiesterase 4; assay type: protein assay, Cavia porcellus; conditions: target entry is the homologue from another species
Phosphodiesterase 3 [2] = target: T2, Phosphodiesterase 3 (Homo sapiens, UniProt Q14432+Q13370); experiment: Inhibition of guinea pig ventricular Phosphodiesterase 3 at 20 uM; assay type: protein assay; conditions: Cavia porcellus, target entry is the homologue from another species
How it was run: (§1)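 Guinea pig ventricular PDE III/IV resolved by Mono-Q anion exchange (50–1000 mM sodium acetate gradient, Bis-Tris pH 6.5); isoenzymes characterized by substrate selectivity, Ca2+/calmodulin and selective inhibitors; pools stored -20 °C with 1 g/L BSA. Thompson–Strada assay, cAMP substrate 0.25 μM, duplicates; drugs in DMSO; IC50 by nonlinear regression or % inhibition at stated concentration, n = 3, ±SEM.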

Phosphodiesterase 3 [3] = target: T2, Phosphodiesterase 3; experiment: Inhibition of guinea pig ventricular Phosphodiesterase 3; assay type: protein assay, Cavia porcellus; conditions: target entry is the homologue from another species
[4] = target: Phosphodiesterase 4 (Rattus norvegicus) (UniProt P14270+P14646+P14644+P54748); experiment: Displacement of [3H]rolipram from rat brain membranes at 10 uM; assay type: cell membranes; conditions: Membrane
Phosphodiesterase 3 [5] = target: T2, Phosphodiesterase 3; experiment: Inhibition of guinea pig ventricular Phosphodiesterase 3 at 200 uM; conditions: Cavia porcellus, target entry is the homologue from another species
Phosphodiesterase 4 [6] = target: T1, Phosphodiesterase 4; experiment: Inhibition of guinea pig ventricular Phosphodiesterase 4 at 200 uM; assay type: protein assay; conditions: Cavia porcellus, target entry is the homologue from another species; how it was run: as §1

| IC50 (Phosphodiesterase 4 [1]) [µM] | inhibition (Phosphodiesterase 3 [2]) [%] | IC50 (Phosphodiesterase 3 [3]) [µM] | inhibition [4] [%] | inhibition (Phosphodiesterase 3 [5]) [%] | inhibition (Phosphodiesterase 4 [6]) [%] | SMILES |
| --- | --- | --- | --- | --- | --- | --- |
| 1.3 | 25 |  |  |  |  | CCOC(=O)c1sc2c(=O)n(CC)nc(-c3cccc([N+](=O)[O-])c3)c2c1C |
| 2 | 35 |  |  |  |  | CCn1nc(-c2ccccc2)c2c(C)nnc-2c1O |
| 31 | 33 |  | 28 |  |  | CCOC(=O)c1nc2c(O)n(Cc3ccccc3)nc(-c3ccccc3)c-2c1C |
| 1.1 | 51 |  |  |  |  | CCn1nc(-c2ccccc2)c2c(c1=O)N(C)CC(C#N)=C2C |
| 0.9 |  | 5.9 |  |  |  | CCOC(=O)c1sc2c(=O)n(CC)nc(-c3ccccc3)c2c1C |
| 11 | 20 |  |  |  |  | CCOC(=O)c1sc2c(=O)n(Cc3ccccc3)nc(-c3ccccc3)c2c1C |
| 0.8 | 56 |  |  |  |  | CCOC(=O)c1sc2c(=O)n(CC)nc(-c3cccc(Cl)c3)c2c1C |

Further lines, the molecule ahead of its results:

| SMILES | IC50 (Phosphodiesterase 4 [1]) [µM] | inhibition (Phosphodiesterase 3 [2]) [%] | IC50 (Phosphodiesterase 3 [3]) [µM] | inhibition [4] [%] | inhibition (Phosphodiesterase 3 [5]) [%] | inhibition (Phosphodiesterase 4 [6]) [%] |
| --- | --- | --- | --- | --- | --- | --- |
| O=c1c2cccnc2c(-c2cccc(Cl)c2)nn1Cc1ccncc1 | 0.056 |  | 5.1 |  |  |  |
| COc1ccc(C2CNC(=O)C2)cc1OC1CCCC1 (centres undefined) [ROLIPRAM] |  |  | 242 |  |  |  |
| Cc1nnc2c(O)n(Cc3ccccc3)nc(-c3ccccc3)c1-2 | 3.1 |  |  | 54 | 60 |  |
| CCOC(=O)c1nc2c(O)n(CC)nc(-c3ccccc3)c-2c1C | 0.6 | 30 |  |  |  |  |
| Cc1nn(C)c2c(=O)n(Cc3ccccc3)nc(-c3ccccc3)c12 |  |  |  | 11 | 30 | 45 |
| CCn1nc(-c2ccccc2)c2c(C)nn(C)c2c1=O | 7.4 | 35 |  | 46 |  |  |
